Screening data as filed in PubChem BioAssay.
Diaphorase inh: diaphorase inhibition or chemical oxidation counter-screen; diaphorase resazurin-to-resorufin fluorescence, NADH, 16 min; bacterial (C. kluyveri) enzyme, not human; inhibition, % at 20 µM; 190,000 tested, 0.69% active;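 active = primary screen inhibition at 20 µM above a set limit, cut at about 50% in these data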;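 also: plate controls were DMSO with full reaction for no effect and wells lacking NADH for full effect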
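controls = No-NADH positive control and DMSO neutral control | system = Clostridium kluyveri diaphorase enzyme | timing = reaction incubation of 16 min at room temperature | signal = resorufin fluorescence 544/590 nm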
PMI act hi M6P: increases human PMI activity with near-saturating mannose 6-phosphate; coupled PMI enzyme assay, resazurin fluorescence, 20 min; stronger effect = higher value; 1 = untreated enzyme, 0 = substrate-free blank; P34949; AID 1216; activation factor at 20 µM; 190,000 tested, 0.34% active;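 active = activation factor of 2 or more at 20 µM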
Target sequence (P34949 whole entry, looked up): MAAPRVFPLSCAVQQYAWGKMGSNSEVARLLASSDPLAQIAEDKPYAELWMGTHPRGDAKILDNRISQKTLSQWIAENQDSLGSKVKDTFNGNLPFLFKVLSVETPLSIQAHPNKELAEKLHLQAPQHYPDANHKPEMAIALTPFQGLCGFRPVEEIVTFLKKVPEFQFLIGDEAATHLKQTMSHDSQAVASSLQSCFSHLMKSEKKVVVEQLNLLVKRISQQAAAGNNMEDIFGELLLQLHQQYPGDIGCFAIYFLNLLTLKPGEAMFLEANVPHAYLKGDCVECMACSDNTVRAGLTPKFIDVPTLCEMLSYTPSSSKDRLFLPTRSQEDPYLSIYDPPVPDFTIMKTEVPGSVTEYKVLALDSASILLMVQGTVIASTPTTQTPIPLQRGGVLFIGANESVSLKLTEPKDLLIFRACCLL
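Test system: human phosphomannose isomerase with PGI, G6PDH, diaphorase coupling enzymes / Doses: 20 µM compound, 1% DMSO / Times: enzyme reaction with compound 20 min at room temperature / Measured by: Diaphorase-driven resazurin-to-resorufin fluorescence, excitation 544, emission 590 nm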
G6PDH CS: L. mesenteroides G6PDH inhibition counter-screen; Purified L. mesenteroides G6PDH, diaphorase/resazurin coupled fluorescence, 45 min; inhibition, % at 5 µM; 200,000 tested, 0.12% active; in the data active = inhibition above about 50%
Diaphorase act: activates diaphorase or chemically reduces, flagging diaphorase assay artifacts; Diaphorase/resazurin coupled assay, resorufin fluorescence, 16 min; stronger effect = higher value; 1 = vehicle wells, 0 = NADH-free wells; activation factor at 20 µM; 190,000 tested, 0.005% active;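 active = diaphorase activity raised at least twofold by the compound at 20 µM; inactive = activation factor below 2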
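Assay system: Purified diaphorase enzyme from Clostridium kluyveri | Amount: Enzyme 0.07 U/mL final | Dosing: Compound 20 µM once, DMSO 1% | Timing: 16 min reaction at room temperature | Detection: Fluorescence, excitation 544 nm and emission 590 nm | Evaluation: Higher resorufin formation from activation or reduction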
PMI activator: increases human mannose-6-phosphate isomerase activity | 190,000 tested, 0.005% active | purified human PMI, coupled resazurin fluorescence, 20 min; stronger effect = higher value; 1 = vehicle control, 0 substrate-free wells | AID 1214 | activation factor at 20 µM | P34949;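 active = activation factor of 2 or more at 20 µM, relative to plate controls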
Starred values were filed as active, the others as inactive. An excerpt weighted towards active compounds, which were near 1.1% of everything screened.

SMILES	Diaphorase inh	PMI act hi M6P	G6PDH CS	Diaphorase act	PMI activator
COc1ccc(C2CC(=O)C(C=NCCN3CCN(C(=S)Nc4ccccc4)CC3)=C(O)C2)cc1OC (centres undefined)	21	0.8	3	0.8	0.9
Cc1ccc2cc3c(N)c(C(=O)N4CC(=O)Nc5ccccc54)sc3nc2c1	12	2.1*	2	0.9	1.3
COc1ccc(S(=O)(=O)N(C)CC(=O)Nc2ccc(C)cc2)cc1OC	65*	0.9	6	0.3	0.9
NN/C(=C\[N+](=O)[O-])Nc1ccccc1	6	2.6*	-7	0.9	1.7
O=C(CN1CCN(Cc2ccccc2)CC1)c1ccc(Br)cc1	6	2.4*	1	0.9	1.5
O=C(COc1ccc(Cl)cc1Cl)Nn1c(=S)[nH]c2ncccc2c1=O	50*	0.8	-22	0.5	0.9
Cc1c(N=Nc2ccc(O)cc2)c(=O)n(-c2ccccc2)n1C	-4	0.7	3	1	0.8
CCC1=NN2C(=N)/C(=C\c3ccc(OCc4cc(=O)n5nc(CC)sc5n4)c(OC)c3)C(=O)N=C2S1	54*	1	0	0.5	1.1
CC(C)(C)N/N=C/c1c(O)n(-c2ccc(Cl)cn2)c(=O)c2ccccc12	11	2.5*	19	0.9	1.9
C=CCOc1c(Br)cc(/C=N/Nc2ccc(C(=O)O)cc2)cc1OCC	15	1	1	0.8	1
O=C(O)c1cccc(N/N=C/c2cccnc2)c1	5	2.5*	4	1	2*
COc1cc2[nH]c(=O)n(CCCC(=O)N3CC=C(c4ccccc4)CC3)c(=O)c2cc1OC	58*	1.1	5	0.4	1
O=C(CCc1nnc(CCCc2ccccc2)o1)NCCc1ccccc1	5	1	4	1	1
Cc1nc2c(c(=O)n1CCC1=CCCCC1)c1nc3ccccc3nc1n2/N=C/c1ccco1	70*	0.8	1	0.3	1
COc1ccc(CN2CCN(C(=O)c3cc(OC)c(OC)c(OC)c3)CC2)cc1OC	18	1.1	1	0.8	1
O=C1OCC(c2ccccc2)=C1c1ccc(S(=O)(=O)N2CCOCC2)s1	26	2*	-2	0.7	1.3
Cc1ccc(-n2c(Cl)c(Cl)nc(Cl)c2=O)cc1	18	0.9	1	0.8	1
COc1cc(Cl)cc(/C=N/NC(N)=O)c1O	26	0.5	54*	0.7	0.6
CCOc1ccc(CCNC(=O)C(CCC(N)=O)NC(=O)OCc2ccccc2)cc1OCC (centres undefined)	-15	1	10	1.1	1
Oc1ccc2n[nH]nc2c1	15	0.9	17	0.9	0.9
Cc1cc(NC(=O)CSCC(=O)N(c2cccc(Cl)c2)C(C(=O)NC2CCCCC2)c2ccc(O)c(O)c2)no1 (centres undefined)	24	1	-4	0.8	0.7
CSc1ccc(/C=N/Nc2nc(C)cc(C)n2)cc1	2	1	-4	1	1
CCCn1c(C)nc2c(c1=O)c1nc3ccccc3nc1n2CCC1=CCCCC1	20	1.1	10	0.8	1.1
COc1ccc(NC(=S)Nc2ccc3snnc3c2)cc1	23	0.5	18	0.8	0.8
Cn1c(=S)n(C)c2ccccc21	-2	1	8	1	1
SMILES	Diaphorase inh	PMI act hi M6P	G6PDH CS	Diaphorase act	PMI activator
COc1ccc(/C(C)=N/Nc2ccc(F)cc2F)c(O)c1	16	2.5*	1	0.8	1.7
CC(C)NC(=O)NC(=O)COC(=O)c1cccc(S(=O)(=O)N2CCCCC2)c1	-7	1.1	4	1.1	1
CC(=O)c1sc2nc(-c3cccs3)ccc2c1N	12	2.1*	4	0.9	1.7
COc1ccc(C2CC(c3cccs3)=NN2S(C)(=O)=O)cc1OC (centres undefined)	0	1	14	1	1
Cc1c(N=C2C=C(Br)C(=O)C(Br)=C2)c(=O)n(-c2ccccc2)n1C	69*	0.3	7	0.3	0.4
CC/C(=N/Nc1ccccc1Cl)c1cnnc(-c2ccccc2)n1	4	2.1*	0	1	1.6
O=C1c2cccc3c(N4CCCCC4)ccc(c23)C(=O)N1c1ccccn1	52*	0.9	4	0.5	0.9
CCCNCc1cc(OC)c(OCc2ccccc2)cc1Br	-1	1.1	0	1	1.1
Oc1ccc2ccccc2c1C=NC1CCCCC1	52*	0.3	30	0.5	0.2
COc1ccc(C2(C(=O)Nc3ccc(C)c(C)c3)CCOCC2)cc1	20	0.8	16	0.8	0.9
COCc1cc(C)nc2sc(C(=O)N3CCCC3)c(N)c12	20	1.3	1	0.8	1.1
Cn1ccnc1SCC(=O)Nc1cc(S(=O)(=O)N2CCOCC2)ccc1Cl	8	1.1	-1	0.9	1.1
Cc1cccc(-n2c3nc(=O)[nH]c(=O)c-3cc3c(C)nn(-c4ccccc4)c32)c1C	18	1	2	0.8	0.9
CCN(CC)CC(=O)Nc1ccc([N+](=O)[O-])cc1	12	0.8	13	0.9	0.9
CCCCNC(=O)c1ccc2nc(-c3ccco3)c(-c3ccco3)nc2c1	53*	1.1	-28	0.5	1
CCn1c(CC(=O)Nc2ccccc2)n[nH]c1=S	16	0.9	17	0.8	0.9
O=C(C1CC(=O)N(C2CCCCC2)C1)N1CCc2ccccc21 (centres undefined)	-10	1.1	8	1.1	1.2
O=C(CSc1nnc(CCCN2C(=O)c3cccc4cccc(c34)C2=O)n1-c1ccccc1)N1CCCCC1	72*	0.9	-27	0.3	0.9
CCOC(=O)C(C)On1c(-c2ccc(Cl)cc2)nc2ccc([N+](=O)[O-])cc21 (centres undefined)	29	2*	-3	0.7	1.4
CCOC(=O)N1CCC(NCc2c(C(=O)N(C)Cc3ccccc3)nc3ccccn23)CC1	-3	0.9	15	1	0.9
Cc1cc(C)c(C(N)=O)c(Nc2cccc3ccccc23)n1	91*	0.4	4	0.1	0.4
O=C(NC1CCCCC1)C(c1ccccn1)N(C(=O)c1csnn1)C1CCCCC1 (centres undefined)	-16	1.1	12	1.2	1.1
CC(=O)NC(=S)c1c(N)n(Cc2ccccc2)c(=O)n(C)c1=O	42	0.9	-2	0.6	1
